Results published in ChEMBL document CHEMBL1135826, “Antimicrobial peptides: synthesis and antibacterial activity of linear and cyclic drosocin and apidaecin 1b analogues” (2002).
Converted amounts (≈) assume the structure as drawn. Where a SMILES comes first, the peptide text is derived from it.

Assays:
[1] = system: Klebsiella pneumoniae; assay: Minimum inhibitory concentration (lowest peptide concentration) required to prevent visible bacterial growth after 18 hr of incubation at 37 C in Mueller-Hinton broth against Klebsiella pneumoniae 79; assay type: functional
Procedure, shortened: (§1)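 Broth microdilution susceptibility test per NCCLS guidelines, in Mueller–Hinton broth with about 1.5–2.0 × 10^5 CFU/mL inoculum. Plates were incubated 18 h at 37 °C. MIC was taken as the lowest peptide concentration with no visible growth. Strains were ATCC strains or clinical isolates; E. coli O18:K1:H7 Bort is an encapsulated isolate from neonatal spinal fluid, and the S. aureus isolate is MRSA.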

[2] = system: Escherichia coli; assay: Minimum inhibitory concentration (lowest peptide concentration) required to prevent visible bacterial growth after 18 hr of incubation at 37 C in Mueller-Hinton broth against Escherichia coli ML-35; assay type: functional; procedure, shortened: as §1
[3] = system: Acinetobacter baumannii; assay: Minimum inhibitory concentration (lowest peptide concentration) required to prevent visible bacterial growth after 18 hr of incubation at 37 C in Mueller-Hinton broth against Acinetobacter baumannii 118A; assay type: functional; procedure, shortened: as §1
[4] = system: Escherichia coli; assay: Minimum inhibitory concentration (lowest peptide concentration) required to prevent visible bacterial growth after 18 hr of incubation at 37 C in Mueller-Hinton broth against Escherichia coli D21; assay type: functional; procedure, shortened: as §1
[5] = system: Salmonella typhimurium; assay: Minimum inhibitory concentration (lowest peptide concentration) required to prevent visible bacterial growth after 18 hr of incubation at 37 C in Mueller-Hinton broth against Salmonella Typhimurium ATCC 14028; assay type: functional, Salmonella enterica subsp. enterica serovar Typhimurium; details: Salmonella enterica; procedure, shortened: as §1
[6] = system: Pseudomonas aeruginosa; assay: Minimum inhibitory concentration (lowest peptide concentration) required to prevent visible bacterial growth after 18 hr of incubation at 37 C in Mueller-Hinton broth against Pseudomonas aeruginosa ATCC 27853; assay type: functional; details: ATCC 27853, 18 h; procedure, shortened: as §1
[7] = system: Escherichia coli; assay: Minimum inhibitory concentration (lowest peptide concentration) required to prevent visible bacterial growth after 18 hr of incubation at 37 C in Mueller-Hinton broth against Escherichia coli D22; assay type: functional; procedure, shortened: as §1
[8] = system: Escherichia coli; assay: Minimum inhibitory concentration (lowest peptide concentration) required to prevent visible bacterial growth after 18 hr of incubation at 37 C in Mueller-Hinton broth against Escherichia coli ATCC 25922; assay type: functional; details: ATCC 25922, 18 h; procedure, shortened: as §1
[9] = system: Salmonella enteritidis; assay: Minimum inhibitory concentration (lowest peptide concentration) required to prevent visible bacterial growth after 18 h of incubation at 37 C in Mueller-Hinton broth against […]; assay type: functional, Salmonella enterica subsp. enterica serovar Enteritidis; details: Salmonella enterica; procedure, shortened: as §1
[10] = system: Staphylococcus aureus; assay: Minimum inhibitory concentration (lowest peptide concentration) required to prevent visible bacterial growth after 18 hr of incubation at 37 C in Mueller-Hinton broth against Staphylococcus aureus G; assay type: functional; procedure, shortened: as §1
[11] = system: Staphylococcus epidermidis; assay: Minimum inhibitory concentration (lowest peptide concentration) required to prevent visible bacterial growth after 18 hr of incubation at 37 C in Mueller-Hinton broth against Staphylococcus epidermidis 4; assay type: functional; procedure, shortened: as §1
[12] = system: Salmonella enteritidis; assay: Minimum inhibitory concentration (lowest peptide concentration) required to prevent visible bacterial growth after 18 hr of incubation at 37 C in Mueller-Hinton broth against Salmonella enteritidis D5; details: Salmonella enterica
[13] = system: Escherichia coli; assay: Minimum inhibitory concentration (lowest peptide concentration) required to prevent visible bacterial growth after 18 hr of incubation at 37 C in Mueller-Hinton broth against Escherichia coli O18:K1:H7; assay type: functional; procedure, shortened: as §1
[14] = system: Klebsiella pneumoniae; assay: Minimum inhibitory concentration (lowest peptide concentration) required to prevent visible bacterial growth after 18 hr of incubation at 37 C in Mueller-Hinton broth against Klebsiella pneumoniae 22; assay type: functional; procedure, shortened: as §1

Compound | MIC [1] [µM] | MIC [2] [µM] | MIC [3] [µM] | MIC [4] [µM] | MIC [5] [µM] | MIC [6] [µM] | MIC [7] [µM] | MIC [8] [µM] | MIC [9] [µM] | MIC [10] [µM] | MIC [11] [µM] | MIC [12] [µM] | MIC [13] [µM] | MIC [14] [µM]
CC[C@H](C)[C@@H]1NC(=O)[C@H](Cc2ccc(O)cc2)NC(=O)[C@H](C(C)C)NC(=O)[C@@H]2CCCN2C(=O)[C@H](CCCN=C(N)N)NC(=O)[C@H](CC(N)=O)NC(=O)[C@H](CC(N)=O)NC(=O)CNC(=O)[C@H](CC(C)C)NC(=O)[C@H](CCCN=C(N)N)NC(=O)[C@@H]2CCCN2C(=O)[C@H](Cc2c[nH]cn2)NC(=O)[C@@H]2CCCN2C(=O)[C@@H]2CCCN2C(=O)[C@H](CCCN=C(N)N)NC(=O)[C@@H]2CCCN2C(=O)[C@H](CCC(N)=O)NC(=O)[C@@H]2CCCN2C1=O (HELM PEPTIDE1{G.N.N.R.P.V.Y.I.P.Q.P.R.P.P.H.P.R.L}$PEPTIDE1,PEPTIDE1,1:R1-18:R2$$$V2.0) | > 64 | 64 (≈ 134 µg/mL) | > 128 | > 64 | > 64 | > 128 | 64 (≈ 134 µg/mL) | > 64 | > 64 | > 64 | > 64 | > 64 | 32 (≈ 66.9 µg/mL) | > 64
CC[C@H](C)[C@H](NC(=O)[C@H](Cc1ccc(O)cc1)NC(=O)[C@@H](NC(=O)[C@@H]1CCCN1C(=O)[C@H](CCCNC(=N)N)NC(=O)[C@H](CC(N)=O)NC(=O)[C@H](CC(N)=O)NC(=O)CN)C(C)C)C(=O)N1CCC[C@H]1C(=O)N[C@@H](CCC(N)=O)C(=O)N1CCC[C@H]1C(=O)N[C@@H](CCCNC(=N)N)C(=O)N1CCC[C@H]1C(=O)N1CCC[C@H]1C(=O)N[C@@H](Cc1cnc[nH]1)C(=O)N1CCC[C@H]1C(=O)N[C@@H](CCCNC(=N)N)C(=O)N[C@@H](CC(C)C)C(=O)O [APIDAECIN] | 32 (≈ 67.5 µg/mL) | 4 (≈ 8.43 µg/mL) | > 128 | > 64 | 8 (≈ 16.9 µg/mL) | > 128 | 4 (≈ 8.43 µg/mL) | 4 (≈ 8.43 µg/mL) | 4 (≈ 8.43 µg/mL) | > 64 | > 64 | 4 (≈ 8.43 µg/mL) | 4 (≈ 8.43 µg/mL) | 32 (≈ 67.5 µg/mL)
H-GKPRPYSPRPASHPRPIRV-OH | > 128 | 16 | > 128 | > 128 | 32 | > 128 | > 64 | 64 | 16 | > 64 | > 64 | 8 | 16 | > 128
H-GKPRPYSPRPSHPRPIRV-OH | > 128 | 32 | > 64 | > 64 | > 64 | > 128 | > 64 | 64 | > 64 | > 64 | > 64 | 32 | 64 | > 128
H-GKPRPYSPRPTSHPRPIRV-OH [DROSOCIN] | 64 | 2 | > 128 | > 128 | 32 | > 128 | > 64 | 4 | 8 | > 64 | > 64 | 16 | 8 | 128
H-GNNRPVYIPQPRPTPHPRL-OH | > 128 | > 128 | > 128 | > 64 | > 128 | > 128 | > 64 | > 128 | > 128 | > 64 | > 64 | > 128 | > 128 | > 128
